B2AR ag: human beta-2 adrenergic receptor agonism by FAP; P07550; Am2.2-beta2AR cells, FAP receptor internalization, flow cytometry; response, % (concentration not given with the values); 340,000 tested, 0.43% active;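 active means response above a set limit, near 3 SD of response in nonfluorescent compounds, cut at about 42% in these data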
TLR9-MyD88 block: inhibitors of human TLR9-MyD88 binding | 340,000 tested, 0.21% active | CHO BLA complementation TLR9-MyD88, CCF4 FRET ratio | inhibition, % at 4.98 µM | Q9NR96+Q99836;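 active means inhibition above the mean over all tested compounds plus 3 SD, cut at about 21% in these data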;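 further: 0% = DMSO only wells and 100% = clavulanate BLA inhibitor control wells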
Dynein cargo inh: dynein cargo transport inhibition. AID 1381. 3617.4 mouse cells, GR-EGFP nuclear translocation imaging; test concentration mostly 20 µM; stimulated with dexamethasone, 1 µM; active compounds read low. z-score, hits read low. 220,000 tested, 0.47% active;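 active means plate z-score of nuclear minus cytoplasmic receptor signal below a set negative limit, without overly bright fluorescence or cell loss, cut at about -3.5 in these data, passing the limit was not always enough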;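 further: z-score of nuclear minus cytoplasmic ring GR-EGFP intensity difference per well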
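Also added: dexamethasone, 1.0 µM final. Medium: tet-free, stripped-serum medium. Detection: fixed, Hoechst-stained cells imaged at 10x for EGFP. Read-out: nuclear-to-cytoplasmic GR-EGFP distribution per well. Times: induction 48 h, compound 1 h, agonist 30 min.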
TLR4-MyD88 BLA: blocks binding of human TLR4 to MyD88. O00206+Q99836. HeLa CL3-4 TLR4/MyD88 BLA complementation, FRET ratio. inhibition, % at 8.4 µM. 200,000 tested, 0.18% active. AID 861; in the data active means inhibition above about 25%;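 further: 0% = vehicle and 100% = reference inhibitor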
NOD2 RIPK2 PPI: NOD2-RIPK2 protein interaction inhibition; O43353; CHO BLA complementation NOD2-RIPK2, CCF4 ratio; inhibition, % at 4.98 µM; 360,000 tested, 0.38% active; AID 624267; in the data active means inhibition above about 21%;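 further: 0% = vehicle only and 100% = reference blocker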
ABHD5-PLIN5 inh: ABHD5-PLIN5 protein interaction inhibition; Q00G26+Q8WTS1; AID 602281; inhibition, % at 4 µM; Split G. princeps luciferase complementation, luminescence, 4 h; 360,000 tested, 0.78% active;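 active means inhibition above the mean inhibition across every tested compound plus 3 SD, cut at about 22% in these data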;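 further: 0% = DMSO only wells and the 100% control is not disclosed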
ABHD5 PLIN5 conf: confirmation of human ABHD5-PLIN5 interaction inhibitors. shares compounds with ABHD5-PLIN5 inh. biochemical ABHD5-PLIN5 interaction, luminescence. inhibition, % at 4 µM. 2,200 tested, 67% active; in the data active means inhibition above about 23%;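 further: 0% = DMSO vehicle wells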
HNF4 counter: HNF4 split-luciferase signal hit, counter-screen | shares compounds with ABHD5-PLIN5 inh | HNF4 dimerization, luminescence, biochemical | inhibition, % at 4 µM | 2,200 tested, 77% active | AID 651674;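 active means mean inhibition across replicate wells exceeding the computed hit threshold, cut at about 13% in these data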;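 further: light from luciferase halves that rejoin when HNF4 fusion proteins dimerize; 0% = DMSO only wells and the 100% control is not given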
Target sequence (P41235 whole entry, looked up, the tested form may be a part): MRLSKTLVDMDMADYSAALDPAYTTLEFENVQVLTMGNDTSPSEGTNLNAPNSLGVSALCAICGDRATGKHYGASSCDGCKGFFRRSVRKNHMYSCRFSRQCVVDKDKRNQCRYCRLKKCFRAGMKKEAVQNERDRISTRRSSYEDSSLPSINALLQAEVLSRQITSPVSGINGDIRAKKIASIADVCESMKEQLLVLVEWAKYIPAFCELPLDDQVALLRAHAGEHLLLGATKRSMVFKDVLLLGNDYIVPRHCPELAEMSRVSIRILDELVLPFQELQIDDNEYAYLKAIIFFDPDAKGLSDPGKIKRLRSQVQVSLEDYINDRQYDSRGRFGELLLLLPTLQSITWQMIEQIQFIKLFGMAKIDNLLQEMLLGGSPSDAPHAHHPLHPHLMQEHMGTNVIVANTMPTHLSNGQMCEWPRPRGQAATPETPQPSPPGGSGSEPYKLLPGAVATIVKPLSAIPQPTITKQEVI
NOD2-RIPK2 conf: confirmation of human NOD2-RIPK2 interaction inhibitors | inhibition, % at 4.98 µM | AID 624370 | 1,200 tested, 70% active | shares compounds with NOD2 RIPK2 PPI | CHO cells, NOD2-RIPK2 BLA complementation, CCF4 FRET;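 active means mean inhibition across replicates above a set limit taken from the earlier primary screen, cut at about 21% in these data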;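 further: 0% = DMSO-only wells and the high end = clavulanate BLA-blocked wells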
NOD2 BLA counter: counter-screen for NOD2-RIPK2 interaction inhibitors: BLA reporter; shares compounds with NOD2 RIPK2 PPI; CHO BLA reporter, CCF4 FRET ratio, counterscreen; inhibition, % at 4.98 µM; 1,200 tested, 57% active; AID 624371;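 active means mean inhibition above the low-control mean inhibition plus three low-control SD, cut at about 11% in these data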;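 further: 0% = DMSO only wells and 100% = clavulanate high control wells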
An asterisk follows results filed as active; x = not tested or not shown. Sampled rows, rich in hits. Any-hit rate of the full collection: about 1.6%.

SMILES	B2AR ag	TLR9-MyD88 block	Dynein cargo inh	TLR4-MyD88 BLA	NOD2 RIPK2 PPI	ABHD5-PLIN5 inh	ABHD5 PLIN5 conf	HNF4 counter	NOD2-RIPK2 conf	NOD2 BLA counter
CC1=NNC(=O)/C1=C\c1cn(-c2ccccc2)nc1-c1cccs1	106*	7	-0.64	1	60*	37*	100*	102*	66*	-1
Cc1cccc(CS(=O)(=O)c2ncc(Cl)c(C(=O)Nc3nnc(C(C)C)s3)n2)c1	20	11	x	x	41*	52*	90*	59*	35*	28*
CCCS(=O)(=O)NC(=O)C1(C)CCCN(C(=O)c2cccnc2Oc2ccccc2)C1 (configuration not stated)	x	x	x	x	1	0	x	x	x	x
COc1ccccc1CNC(=O)C1CCCN1S(=O)(=O)c1ccc2c(c1)C(C)(C)C(=O)N2C (configuration not stated)	x	x	x	x	2	3	x	x	x	x
COC(=O)c1scc(C)c1NC(=O)c1ccccc1F	8	-4	x	x	-15	7	x	x	x	x
O=C1CCN(Cc2ccccc2)CCN1[C@H](CO)c1ccccc1	7	-8	x	x	7	1	x	x	x	x
COc1cccc(-c2cnc(C(O)c3ccc(F)c(C)c3)[nH]2)c1 (configuration not stated)	x	x	x	x	-10	2	x	x	x	x
CCc1nnc(NC(=O)c2nc(S(=O)(=O)Cc3ccc(C)cc3)ncc2Cl)s1	29	8	x	x	26*	25*	68*	43*	34*	22*
COc1ccccc1-c1cnc(C(O)c2cc(Cl)cc(Cl)c2)[nH]1 (configuration not stated)	x	x	x	x	8	-4	x	x	x	x
O=C(Nc1cccc(N2C(=O)C=CC2=O)c1)c1cccs1	53*	30*	x	x	22*	30*	48*	96*	74*	12*
CCOC(=O)c1cc([N+](=O)[O-])cc([N+](=O)[O-])c1Sc1ncnc2nc[nH]c12	39	5	x	x	39*	38*	62*	102*	67*	-15
C=CCOc1ccccc1C(=O)/C=C1/C(=O)Nc2ccccc21	-6	17	x	x	65*	85*	95*	97*	55*	0
CC(C)c1nnc(NC(=O)c2nc(S(=O)(=O)Cc3ccc(F)cc3)ncc2Cl)s1	10	2	x	x	25*	44*	92*	57*	25*	18*
CCCCN(C(=O)c1cc(CN2C(=O)c3ccccc3C2=O)ccc1OC)c1c(N)n(CC(C)C)c(=O)[nH]c1=O	26	-7	x	x	7	6	x	x	x	x
CC(C)N1CCC2(CC1)N=C(c1ccc3c(c1)OCO3)CC(c1cc(Cl)ccc1O)N2 (configuration not stated)	17	15	-4.1	10	21*	75*	31*	62*	10	2
N#CC(C#N)=C1C=CC=CN1/C(=C\c1ccco1)C(=O)c1ccc(-c2ccccc2)cc1	18	15	-2.4	9	22*	66*	104*	111*	78*	16*
CCOc1cc(/C=N\O)cc(Cl)c1OCC	4	-1	-0.28	-7	-4	-1	x	x	x	x
O=C(Cn1sc2ccccc2c1=O)Nc1ccc(Cl)cc1	x	5	x	x	21*	62*	83*	118*	42*	7
CCc1nnc(NC(=O)c2nc(S(=O)(=O)Cc3cccc(C)c3)ncc2Cl)s1	14	7	x	x	34*	33*	82*	49*	28*	19*
CCC(=O)OCOc1ccc(/C=C2/CCC(CN(C)C)C2=O)cc1 (configuration not stated)	17	10	x	x	33*	51*	95*	109*	35*	6
Cc1cc(N2CCOCC2)ccc1/C=C\[N+](=O)[O-]	42*	7	-1.8	14	51*	77*	97*	99*	55*	4
CCOC(=O)[C@]12CCC=C1N(Cc1ccccc1)C(=O)[C@H](CC(=O)NCc1ccccc1)C2	x	x	x	x	-1	-10	x	x	x	x
COC(=O)C1=C(C)N(Cc2ccc(C)cc2)C(=O)/C1=C\c1ccc(O)c(OC)c1	26	-14	-2.1	-3	-8	21	x	x	x	x
O=C(Cn1sc2ccccc2c1=O)Nc1ccc(F)cc1	x	11	x	x	25*	58*	69*	115*	25*	1
COC(=O)CNc1nc(-c2cccnc2)nc2ccccc12	-7	0	-0.067	-7	-13	-3	x	x	x	x
SMILES	B2AR ag	TLR9-MyD88 block	Dynein cargo inh	TLR4-MyD88 BLA	NOD2 RIPK2 PPI	ABHD5-PLIN5 inh	ABHD5 PLIN5 conf	HNF4 counter	NOD2-RIPK2 conf	NOD2 BLA counter
CC(C)(C=O)C1=CC(=O)c2ccccc2C1=O	66*	14	-3.6*	-9	23*	34*	81*	103*	86*	4
O=S(=O)(/N=S1\CC=CCN1S(=O)(=O)c1ccccc1)c1ccccc1 (configuration not stated)	-4	11	x	x	25*	92*	17	85*	-10	-17
CN1C(=O)CON=C1c1cccc2ccccc12	x	x	x	x	-13	-5	x	x	x	x
CC1CCCN(C(=O)c2ccc3ncsc3c2)C1 (configuration not stated)	-1	-5	x	x	1	-10	x	x	x	x
O=C1C2C3C=CC(CNS(=O)(=O)c4ccccc4)(O3)C2C(=O)N1c1ccc(Cl)cc1 (configuration not stated)	2	-6	-0.31	-14	-6	15	x	x	x	x
CCOn1c(=O)c(-c2ccc(OC)cc2)[n+]([O-])c2ccccc21	3	-6	1.7	-1	-4	0	x	x	x	x
CN(C)C(CNC(=O)c1ccc(C(F)(F)F)cc1)c1ccco1 (configuration not stated)	0	1	x	x	-7	5	x	x	x	x
O=C(CSc1nnc(-c2ccc(O)cc2)n1Cc1ccco1)c1ccccc1	-1	5	-0.57	2	9	2	x	x	x	x
COc1ccc(C(=O)/C=C2/C(=O)Nc3ccccc32)cc1	45*	-1	x	x	33*	36*	72*	85*	10	-2
Cn1nccc1-c1coc2c(C(=O)NCc3ccccc3)cccc12	x	x	x	x	10	3	x	x	x	x
Cc1[nH]nc(C(F)(F)F)c1N=NN1CCOCC1	-4	-2	x	x	44*	50*	41*	76*	12	-4
